Laboratory results from ChEMBL document CHEMBL3585289, “Potent and Selective Amidopyrazole Inhibitors of IRAK4 That Are Efficacious in a Rodent Model of Inflammation” (ACS Med Chem Lett, 2015).
In brackets after ≈: the same amount, converted by molar mass. Activity calls are given as the source filed them. No cut-off for these calls is given here.

Legend:
[1] = Kinetic aqueous solubility of the compound in phosphate buffered saline at pH 7 at 25 degC after 24 hrs by HPLC/DAD method; format: physicochemical; conditions: read-out: Kinetic_solubility
[2] = molecular target: T1, Interleukin-1 receptor-associated kinase 4 (Homo sapiens, UniProt Q9NWZ3); test: biochemical
T1 sequence (Q9NWZ3 whole entry): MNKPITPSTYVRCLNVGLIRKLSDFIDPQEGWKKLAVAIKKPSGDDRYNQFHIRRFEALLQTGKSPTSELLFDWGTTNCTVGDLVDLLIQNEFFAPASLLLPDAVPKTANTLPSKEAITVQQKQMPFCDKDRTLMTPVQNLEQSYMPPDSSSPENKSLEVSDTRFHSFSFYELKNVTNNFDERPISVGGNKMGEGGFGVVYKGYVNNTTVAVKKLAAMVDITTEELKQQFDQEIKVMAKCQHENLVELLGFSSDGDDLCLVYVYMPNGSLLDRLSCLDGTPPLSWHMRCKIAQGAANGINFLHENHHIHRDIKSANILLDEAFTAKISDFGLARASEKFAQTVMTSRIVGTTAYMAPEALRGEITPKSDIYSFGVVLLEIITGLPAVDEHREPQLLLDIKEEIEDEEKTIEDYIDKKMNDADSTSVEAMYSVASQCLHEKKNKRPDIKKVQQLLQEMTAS

[3] = AUC (0 to 6 hrs) in Sprague-Dawley rat at 10 mg/kg, po administered as cassette dosing; format: ADME, organism-based; parameters: time < 6 hr, dose 10 mg/kg, route oral; conditions: in vivo
[4] = Drug metabolism in rat hepatocytes assessed as monooxidized metabolite formation; format: ADME, cell-based, Hepatocyte
[5] = system: Rattus norvegicus; test: Antiinflammatory activity in Lewis rat peritonitis model assessed as reduction of TLR2 agonist PAM2CSK4-induced TNF-alpha production in plasma at 100 mg/kg, po administered 1 hr prior to PAM2CSK4 challenge measured after 3 hrs relative to vehicle-treated control; format: functional; parameters: scale not given: the % may be the effect or the level left
How it was run: (§1)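 Female Lewis rats (n = 9) dosed by oral gavage at 100 mg/kg. One hour later, TLR2 agonist PAM2CSK4 injected intraperitoneally. Plasma collected 3 h after injection for cytokine levels and drug exposure. Cytokines expressed relative to a vehicle-only group.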

[6] = system: Rattus norvegicus; test: Antiinflammatory activity in Lewis rat peritonitis model assessed as reduction of TLR2 agonist PAM2CSK4-induced IL-6 production in plasma at 100 mg/kg, po administered 1 hr prior to PAM2CSK4 challenge measured after 3 hrs relative to vehicle-treated control; format: functional; parameters: scale not given: the % may be the effect or the level left; how it was run: as §1
[7] = Fraction unbound in rat plasma at 10 uM after 6 hrs by dialysis method; format: ADME, cell-free
[8] = system: Mus musculus; test: Antiinflammatory activity in CIA-MAB-50-induced BALB/c mouse arthritis model assessed as decrease in LPS-induced paw size at 100 mg/kg, po qd administered on day 3 to 10 post LPS challenge measured on day 10 relative to vehicle-treated control; format: functional, organism-based
How it was run: (§2)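 BALB/c female mice given arthritogenic monoclonal antibody CIA-MAB-50 (2.5 mg) on day 0, then LPS booster (25 μg i.p.) on day 3. Oral gavage once daily on days 3–10; vehicle group received methylcellulose. Paw size measured on days 0, 3, 6, 8 and 10. Study ended on day 10, and day-10 paw size was compared with vehicle.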

[9] = Oral bioavailability in Sprague-Dawley rat at 10 mg/kg administered as cassette dosing; format: ADME, organism-based; conditions: in vivo
[10] = molecular target: T2, Interleukin-1 receptor-associated kinase 4 (Homo sapiens) (UniProt Q9NWZ3); conditions: 1 uM
T2 sequence (whole entry): T1 sequence (Q9NWZ3 whole entry)

[11] = molecular target: T1, Interleukin-1 receptor-associated kinase 4; test: Inhibition of IRAK4 in human THP1-XBlue cells assessed as suppression of TLR4 agonist LPS-induced activation of NF-kappaB preincubated for 1 hr followed by LPS challenge measured after 5 hrs by secreted embryonic alkaline phosphatase reporter gene assay; format: cell-based, THP-1
[12] = AUC (0 to 8 hrs) in Sprague-Dawley rat at 2 mg/kg, iv; format: ADME, organism-based; parameters: dose 2 mg/kg, time < 8 hr, route intravenous; conditions: in vivo
[13] = system: Pgp; test: Activity at rat Pgp assessed as apparent permeability by cell-based assay; format: ADME; conditions: not told
[14] = AUC (0 to 24 hrs) in mouse at 5 mg/kg, po; format: ADME, organism-based; parameters: dose 5 mg/kg, time < 24 hr, route oral; conditions: in vivo
[15] = system: Rattus norvegicus; test: Antiinflammatory activity in Lewis rat peritonitis model assessed as reduction of TLR2 agonist PAM2CSK4-induced IL-8 production in plasma at 100 mg/kg, po administered 1 hr prior to PAM2CSK4 challenge measured after 3 hrs relative to vehicle-treated control; format: functional; parameters: scale not given: the % may be the effect or the level left; how it was run: as §1
[16] = system: Rattus norvegicus; test: Antiinflammatory activity in Lewis rat peritonitis model assessed as reduction of TLR2 agonist PAM2CSK4-induced IL-1beta production in plasma at 100 mg/kg, po administered 1 hr prior to PAM2CSK4 challenge measured after 3 hrs relative to vehicle-treated control; format: functional; parameters: scale not given: the % may be the effect or the level left; how it was run: as §1
[17] = system: Rattus norvegicus; test: Antiinflammatory activity in Lewis rat peritonitis model assessed as reduction of TLR2 agonist PAM2CSK4-induced IFN-gamma production in plasma at 100 mg/kg, po administered 1 hr prior to PAM2CSK4 challenge measured after 3 hrs relative to vehicle-treated control; format: functional; parameters: scale not given: the % may be the effect or the level left; how it was run: as §1
[18] = AUC (0 to 8 hrs) in Sprague-Dawley rat at 10 mg/kg, po administered as cassette dosing; format: ADME, organism-based; parameters: dose 10 mg/kg, time < 8 hr, route oral; conditions: in vivo
[19] = molecular target: T2, Interleukin-1 receptor-associated kinase 4 (Homo sapiens); test: Inhibition of recombinant human IRAK4 at 10 uM relative to control
[20] = molecular target: BDNF/NT-3 growth factors receptor (Homo sapiens) (UniProt Q16620); test: Inhibition of recombinant human TRKB at 10 uM relative to control
[21] = Plasma concentration in PAM2CSK4 challenged Lewis rat peritonitis model at 100 mg/kg, po administered 1 hr prior to PAM2CSK4 challenge measured after 3 hrs; format: ADME, organism-based; how it was run: as §1
[22] = system: Pgp; test: Apparent permeability across pig LLC-PK1 cells expressing human or mouse Pgp; format: ADME, cell-based, Sus scrofa
[23] = molecular target: Misshapen-like kinase 1 (Homo sapiens) (UniProt Q8N4C8); test: Inhibition of recombinant human MINK1 at 10 uM relative to control
[24] = system: Mus musculus; test: Antiinflammatory activity in CIA-MAB-50-induced BALB/c mouse arthritis model assessed as decrease in LPS-induced paw size at 2 mg/kg, po qd administered on day 3 to 10 post LPS challenge measured on day 10 relative to vehicle-treated control; format: functional, organism-based; how it was run: as §2

Sequence of Misshapen-like kinase 1 (Homo sapiens) (Q8N4C8 whole entry, looked up): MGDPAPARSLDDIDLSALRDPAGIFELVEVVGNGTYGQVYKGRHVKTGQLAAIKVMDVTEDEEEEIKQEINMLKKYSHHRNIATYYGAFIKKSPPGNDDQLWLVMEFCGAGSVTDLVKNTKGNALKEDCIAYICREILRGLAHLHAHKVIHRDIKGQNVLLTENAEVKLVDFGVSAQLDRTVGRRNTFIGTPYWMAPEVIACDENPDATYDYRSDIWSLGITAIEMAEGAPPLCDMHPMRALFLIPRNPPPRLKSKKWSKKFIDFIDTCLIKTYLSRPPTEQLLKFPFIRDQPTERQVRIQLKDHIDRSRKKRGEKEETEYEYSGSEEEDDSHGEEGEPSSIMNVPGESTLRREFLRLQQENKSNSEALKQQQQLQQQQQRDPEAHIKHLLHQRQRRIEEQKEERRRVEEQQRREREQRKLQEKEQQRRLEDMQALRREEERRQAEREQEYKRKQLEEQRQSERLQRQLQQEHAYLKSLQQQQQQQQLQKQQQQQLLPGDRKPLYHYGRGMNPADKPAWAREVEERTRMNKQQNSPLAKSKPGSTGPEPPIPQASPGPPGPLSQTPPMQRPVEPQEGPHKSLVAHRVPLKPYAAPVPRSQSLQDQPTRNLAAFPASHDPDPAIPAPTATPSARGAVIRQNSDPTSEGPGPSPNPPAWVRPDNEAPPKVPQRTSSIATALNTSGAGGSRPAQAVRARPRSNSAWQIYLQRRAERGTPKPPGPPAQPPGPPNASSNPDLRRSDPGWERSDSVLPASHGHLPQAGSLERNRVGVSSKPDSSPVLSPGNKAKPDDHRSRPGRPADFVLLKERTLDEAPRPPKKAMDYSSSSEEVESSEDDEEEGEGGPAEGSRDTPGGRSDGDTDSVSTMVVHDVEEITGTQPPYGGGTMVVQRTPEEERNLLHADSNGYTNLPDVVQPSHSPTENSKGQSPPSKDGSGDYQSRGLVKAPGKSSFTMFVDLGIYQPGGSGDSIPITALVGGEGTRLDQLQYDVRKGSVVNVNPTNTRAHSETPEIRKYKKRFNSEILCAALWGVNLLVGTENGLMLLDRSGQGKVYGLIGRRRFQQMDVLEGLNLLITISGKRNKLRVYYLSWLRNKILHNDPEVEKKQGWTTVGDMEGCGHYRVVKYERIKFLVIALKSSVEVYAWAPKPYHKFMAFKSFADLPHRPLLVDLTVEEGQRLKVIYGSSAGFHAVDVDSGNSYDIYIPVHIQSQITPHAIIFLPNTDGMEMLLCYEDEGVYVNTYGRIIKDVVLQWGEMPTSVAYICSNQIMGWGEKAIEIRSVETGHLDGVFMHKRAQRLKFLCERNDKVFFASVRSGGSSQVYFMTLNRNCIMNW
Sequence of BDNF/NT-3 growth factors receptor (Homo sapiens) (Q16620 32-822 limits assumed): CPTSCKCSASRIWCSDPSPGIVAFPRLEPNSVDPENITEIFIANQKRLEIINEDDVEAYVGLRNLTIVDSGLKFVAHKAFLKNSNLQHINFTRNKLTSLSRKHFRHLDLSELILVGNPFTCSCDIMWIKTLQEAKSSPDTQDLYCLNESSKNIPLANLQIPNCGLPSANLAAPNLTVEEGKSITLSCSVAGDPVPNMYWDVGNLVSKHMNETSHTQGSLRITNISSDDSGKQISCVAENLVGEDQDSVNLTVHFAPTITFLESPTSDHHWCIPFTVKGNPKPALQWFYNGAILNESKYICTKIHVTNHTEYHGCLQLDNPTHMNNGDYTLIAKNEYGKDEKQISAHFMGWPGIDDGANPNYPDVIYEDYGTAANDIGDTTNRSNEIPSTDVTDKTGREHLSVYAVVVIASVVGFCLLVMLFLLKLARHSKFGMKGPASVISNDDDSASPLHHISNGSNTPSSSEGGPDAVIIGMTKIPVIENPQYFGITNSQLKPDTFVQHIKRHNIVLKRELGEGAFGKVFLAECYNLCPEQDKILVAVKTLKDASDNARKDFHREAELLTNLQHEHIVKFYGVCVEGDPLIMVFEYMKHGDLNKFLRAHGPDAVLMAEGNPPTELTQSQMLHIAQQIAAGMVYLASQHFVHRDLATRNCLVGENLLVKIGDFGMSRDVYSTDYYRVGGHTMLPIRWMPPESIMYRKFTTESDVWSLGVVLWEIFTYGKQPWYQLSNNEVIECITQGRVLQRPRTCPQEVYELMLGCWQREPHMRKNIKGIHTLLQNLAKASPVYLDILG

| SMILES | solubility kinetic at 24 h [1] [µM] | IC50 [2] [µM] | AUC(0-t) at 6 h [3] [µM·h] | also measured |
| --- | --- | --- | --- | --- |
| Cc1ccc(-n2nc(C3CCNCC3)cc2NC(=O)c2cnn3cccnc23)cc1 | 172 (≈ 69.1 µg/mL) | 0.08 |  |  |
| Cc1ccc(-n2nc(C3CCN(C(C)C)CC3)cc2NC(=O)c2cnn3cccnc23)cc1 | 170 (≈ 75.4 µg/mL) | 0.047 | 0.28 |  |
| COc1ccc(-c2cc(NC(=O)c3cnn4cccnc34)n(-c3ccc(C)cc3)n2)cc1OC | < 2 | 0.044 |  | Drug metabolism [4]: metabolite_detected |
| COc1cc(-c2cc(NC(=O)c3cnn4cccnc34)n(-c3ccc(C)cc3)n2)ccn1 | < 2 | 0.39 | 1.39 |  |
| Cc1ccc(-n2nc(N3CCN(C)CC3)cc2NC(=O)c2cnn3cccnc23)nc1 |  | 0.005 |  | Activity [5]: 32%; Activity [6]: 85%; fraction unbound at 6 h, 10 µM [7]: 0.21; Activity [8]: Active; bioavailability [9]: 28%; inhibition [10]: > 80%; IC50 [11]: 0.083 µM; AUC(0-t) at 8 h [12]: 1.29 µM·h; Papp [13]: 32 ×10⁻⁶ cm/s; AUC(0-t) at 24 h [14]: 2.3 µM·h; Activity [15]: 34%; Activity [16]: 28%; Activity [17]: 30%; AUC(0-t) at 8 h [18]: 1.7 µM·h |
| Cc1ccc(-n2nc(C3CCN(S(C)(=O)=O)CC3)cc2NC(=O)c2cnn3cccnc23)c(F)c1 |  | 0.04 | 11.8 |  |
| Cc1ccc(-n2nc(C3CCN(C(C)C)CC3)cc2NC(=O)c2cnn3cccnc23)nc1 |  | 0.007 |  |  |
| Cc1cccc(-n2nc(C3CCN(S(C)(=O)=O)CC3)cc2NC(=O)c2cnn3cccnc23)c1 |  | 2.1 |  |  |
| Cc1cnc(-n2nc(C3CCN(S(C)(=O)=O)CC3)cc2NC(=O)c2cnn3cccnc23)nc1 |  | 0.18 |  |  |
| CC(=O)N1CCC(c2cc(NC(=O)c3cnn4cccnc34)n(-c3ccc(C)cc3)n2)CC1 | 163 (≈ 72.3 µg/mL) | 0.18 | 0.71 |  |
| Cc1ccc(-n2nc(C3CCN(S(C)(=O)=O)CC3)cc2NC(=O)c2cnn3cccnc23)nc1 |  | 0.027 |  | inhibition [19]: > 80%; AUC(0-t) at 8 h [18]: 0.045 µM·h |
| COc1ccc(-c2cc(NC(=O)c3cnn4cccnc34)n(-c3ccc(C)cc3)n2)cn1 | 3 (≈ 1.28 µg/mL) | 0.31 |  |  |
| Cc1ccc(-n2nc(-c3ccccc3)cc2NC(=O)c2cnn3cccnc23)cc1 | < 3 | 0.69 |  |  |
| Cc1ccc(-n2nc(C3CCN(C(N)=O)CC3)cc2NC(=O)c2cnn3cccnc23)cc1 |  | 0.22 |  |  |
| Cc1ccc(-n2nc(C3CC3)cc2NC(=O)c2cnn3cccnc23)cc1 | 99 (≈ 35.5 µg/mL) | 0.37 | 2.37 |  |
| Cc1ccc(-n2nc(-c3ccncc3)cc2NC(=O)c2cnn3cccnc23)cc1 | < 2 | 0.061 |  |  |
| Cc1ccc(-n2nc(-c3cccnc3)cc2NC(=O)c2cnn3cccnc23)cc1 | < 2 | 0.099 | 0.44 |  |
| Cc1ccc(-n2nc(C3CCN(S(C)(=O)=O)CC3)cc2NC(=O)c2cnn3cccnc23)cc1 | < 2 | 0.067 | 19.3 | Activity [5]: 21%; inhibition [20]: > 80%; Activity [6]: inactive; IC50 [11]: 2.4 µM; inhibition [19]: > 80%; concentration at 3 h [21]: 2660 nM; Activity [16]: 28%; Papp [22]: 31 ×10⁻⁶ cm/s; Activity [17]: inactive |
| CC(C)N1CCC(c2cc(NC(=O)c3cnn4cccnc34)n(-c3ccc(C4CC4)cc3F)n2)CC1 |  | 0.013 |  | AUC(0-t) at 8 h [18]: 1.11 µM·h |
| COc1ccc(-c2cc(NC(=O)c3cnn4cccnc34)n(-c3ccc(C)cc3)n2)cc1 | < 2 | 0.17 |  | inhibition [23]: > 80%; inhibition [19]: > 80% |
| Cc1ccc(-n2nc(C3CCOCC3)cc2NC(=O)c2cnn3cccnc23)cc1 | 24 (≈ 9.66 µg/mL) | 0.41 | 0.45 |  |
| C[C@@H]1C[C@H]2[C@@H]3CCC4=CC(=O)C=C[C@]4(C)[C@@]3(F)[C@@H](O)C[C@]2(C)[C@@]1(O)C(=O)CO |  |  |  | Activity [24]: Active |
| CS(=O)(=O)N1CCC(c2cc(NC(=O)c3cnn4cccnc34)n(-c3ccc(C4CC4)cc3F)n2)CC1 |  | 0.085 |  |  |
| CS(=O)(=O)N1CCC(c2cc(NC(=O)c3cnn4cccnc34)n(-c3ccc(C4CC4)cc3)n2)CC1 |  | 0.059 | 5.26 |  |
| CS(=O)(=O)N1CCC(c2cc(NC(=O)c3cnn4cccnc34)n(-c3ccccc3)n2)CC1 |  | 0.28 |  |  |
| COc1ccc(-n2nc(C3CCN(S(C)(=O)=O)CC3)cc2NC(=O)c2cnn3cccnc23)cc1 |  | 0.071 | 0.43 |  |
| Cc1ccc(-n2nc(C3CCN(C)CC3)cc2NC(=O)c2cnn3cccnc23)cc1 | 165 (≈ 68.6 µg/mL) | 0.15 |  |  |
| CS(=O)(=O)N1CCC(c2cc(NC(=O)c3cnn4cccnc34)n(-c3ccc(C4CC4)cn3)n2)CC1 |  | 0.02 |  | AUC(0-t) at 8 h [18]: 1.9 µM·h |
| Cc1ccc(-n2nc(N3CCN(S(C)(=O)=O)CC3)cc2NC(=O)c2cnn3cccnc23)nc1 |  | 0.002 |  | AUC(0-t) at 8 h [18]: 8.9 µM·h |
| Cc1ccc(-n2nc(C3CCCCC3)cc2NC(=O)c2cnn3cccnc23)cc1 | < 2 | 2.4 |  |  |
